Measurements reported in PMC3505964 (Nucleic Acids Research, 2012).

Columns and labels:
[1] = tested on: avian myeloblastosis virus reverse transcriptase (AMV-RT); test: PAGE analysis of primer extension reactions, AMV-RT; assay type: biochemical; settings: single dNTPs
[2] = target: T1, human DNA polymerase β (Homo sapiens, UniProt P06746); test: PAGE analysis of primer extension reactions, pol β; assay type: biochemical
[3] = free nucleoside; cited from earlier work
[4] = cited from earlier work
[5] = pKa determination from pH-dependent UV absorption; assay type: physicochemical; settings: 25 °C; for pKa (deprotonation at N1): free nucleoside
[6] = target: T1, human DNA polymerase β; test: MALDI-TOF analysis of primer extension products, pol β; assay type: biochemical; settings: 1 mM each dNTP, 19-mer and 20-mer products
Method in brief: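 Unlabelled 16-mer primer (10 pmol) annealed to a 25-mer template (20 pmol; 2′-O-methylguanosine or 8-nitro-2′-O-methylguanosine) at 70°C for 20 min, then room temperature for 15 min. Final pol β was 750 nM, with 1 mM each dNTP. Incubated 37°C for 60 min, stopped at 90°C for 5 min. Desalted on C18 tips (0.1 M TEAA pH 7.0), eluted in 3-HPA/ammonium citrate matrix. Products assigned by calculated m/z against a 20-mer standard mix.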

[7] = tested on: avian myeloblastosis virus reverse transcriptase (AMV-RT); test: MALDI-TOF analysis of primer extension products, AMV-RT; assay type: biochemical; settings: 1 mM each dNTP, 20-mer products

Q: With “5′-TCANCATTGGGAGTCGACATAGCGC–3′ [8-nitroG template]” as the compound, how does the “single dNTP most preferentially inserted” value [1] read?
A: The value was “dATP”.

Q: What about the “dCTP incorporation, level relative to the control” value ([2]; single dCTP) of the same compound?
A: The value was < 20%.

Q: And the “increase of dTTP incorporation relative to control” value ([2]; single dTTP, from a low level)?
A: The value was “around 2 fold”.

Q: With `Nc1nc2c(ncn2[C@@H]2O[C@H](CO)[C@@H](O)[C@H]2O)c(=O)[nH]1` [guanosine] as the compound, how does the pKa [3] read?
A: The pKa was 9.4.

Q: For `Nc1nc2c(nc([N+](=O)[O-])n2[C@@H]2O[C@H](CO)[C@@H](O)[C@H]2O)c(=O)[nH]1` [Compound 6a, 8-Nitroguanosine], which “half-life (hydrolytic stability)” value ([4]; pH 7 and 37°C, ref one published study) is on record?
A: The value was 0.21 days.

Q: What about the “pKa (deprotonation at N1)” value [5] of the same compound?
A: The value was 8.4.

Q: For `CO[C@@H]1[C@H](O)[C@@H](CO)O[C@H]1n1c([N+](=O)[O-])nc2c(=O)[nH]c(N)nc21` [Compound 6b, 8-Nitro-2′-O-methylguanosine], which “pKa (deprotonation at N1)” value [5] is on record?
A: The value was 8.3.

Q: For “5′-TCANCATTGGGAGTCGACATAGCGC–3′ [control template]”, which “nucleotide incorporated opposite X in extended products” value [6] is on record?
A: The value was “only dC”.

Q: And the “nucleotide incorporated opposite X in extended products” value [7]?
A: The value was “predominantly dC”.

Q: Which “half-life (depurination)” value ([4]; pH 7.4) does the source give for `Nc1nc2c(nc([N+](=O)[O-])n2C2OC(CO)C(O)C2F)c(=O)[nH]1` (centres unmarked) [2′-fluoro, reference compound] here?
A: Its value is 72 days.

Q: For GCGTACG**CATGCG [ODN4], which “pKa of 8-nitro-2′-O-methylguanosine within the single-stranded oligonucleotide” value ([5]; single-stranded ODN GCGTACG**CATGCG) is on record?
A: Its value is 9.1.
